ChEMBL document CHEMBL5038578, “Design, Synthesis, and Biological Evaluation of Peptidomimetic Aldehydes as Broad-Spectrum Inhibitors against Enterovirus and SARS-CoV-2” (J Med Chem, 2022)

Tested on: not listed separately
Test: Cytotoxicity against human RD cells assessed as reduction in cell viability measured after 4 days by MTS/PMS assay
Assay type: toxicity, cell-based
Details: time 4 day

SMILES	CC50 at 96 h
O=C[C@H](C[C@@H]1CCNC1=O)NC(=O)[C@H](Cc1ccccc1)NC(=O)c1cccc2c1OCCO2	> 100 µM
O=C[C@H](C[C@@H]1CCNC1=O)NC(=O)[C@H](Cc1ccccc1)NC(=O)c1ccc2ccccc2n1	> 100 µM
O=C[C@H](C[C@@H]1CCNC1=O)NC(=O)[C@H](Cc1ccccc1)NC(=O)c1cncc(F)c1	> 100 µM
O=C(/C=C/c1ccccc1)N[C@@H](Cc1ccccc1)C(=O)N[C@H](/C=C/C(=O)OCc1ccccc1)C[C@@H]1CCNC1=O	> 100 µM
O=C[C@H](C[C@@H]1CCNC1=O)NC(=O)[C@H](Cc1ccccc1)NC(=O)c1cc2ccccc2o1	> 100 µM
O=C[C@H](C[C@@H]1CCNC1=O)NC(=O)[C@H](Cc1ccccc1)NC(=O)c1ccc2ccc(Br)cc2n1	46.2 µM
O=C[C@H](C[C@@H]1CCNC1=O)NC(=O)[C@H](Cc1ccccc1)NC(=O)c1ccc2c(c1)OCO2	> 100 µM
Cc1cc(C(=O)N[C@@H](Cc2ccccc2)C(=O)N[C@H](C=O)C[C@@H]2CCNC2=O)no1	> 100 µM
O=C[C@H](C[C@@H]1CCNC1=O)NC(=O)[C@H](Cc1ccccc1)NC(=O)c1ccc2occc2c1	> 100 µM
CC(C)[C@H](NC(=O)c1cc2ccccc2[nH]1)C(=O)N[C@@H](Cc1ccccc1)C(=O)N[C@H](C=O)C[C@@H]1CCNC1=O	72.5 µM
O=C[C@H](C[C@@H]1CCNC1=O)NC(=O)[C@H](Cc1ccccc1)NC(=O)c1cnc2ccccc2n1	> 100 µM
O=C[C@H](C[C@@H]1CCNC1=O)NC(=O)[C@H](Cc1ccccc1)NC(=O)c1cn2cc(Br)ccc2n1	> 100 µM

Tested on: Coxsackievirus B3
Test: Antiviral activity against Human coxsackievirus B3 infected in Vero cells assessed as reduction in plaque formation treated 2 hrs post viral infection and measured 3 to 4 days post-infection by Giemsa staining based plaque reduction assay
Assay type: functional, organism-based
Details: Enterovirus B

SMILES	EC50
CC(C)[C@H](NC(=O)c1cc2ccccc2[nH]1)C(=O)N[C@@H](Cc1ccccc1)C(=O)N[C@H](C=O)C[C@@H]1CCNC1=O	9.15 µM

Tested on: not listed separately
Test: Inhibition of Human enterovirus 71 3C-like protease expressed in Escherichia coli BL21 (DE3) cells using Dacyl-KTSAVLQSGFRKMEEdans as fluorogenic substrate incubated for 10 mins by FRET assay
Parameters: species or system Enterovirus A71
Details: not given
In short: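 EV71 3Cpro expressed with N-terminal His-SUMO2 tag, tag cut by SENP2, then purified on Ni-NTA, Q-Sepharose and Superdex200. Enzyme at 5 μM final, preincubated 10 min with serial compound dilutions in 25 mM Tris pH 8.0, 150 mM NaCl, 10% glycerol. Fluorescence read at ex 340/em 490 nm. IC50 (mean ± SD, ≥3 experiments) by nonlinear regression.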

SMILES	IC50
O=C[C@H](C[C@@H]1CCNC1=O)NC(=O)[C@H](Cc1ccccc1)NC(=O)c1cccc2c1OCCO2	3.01 µM
O=C[C@H](C[C@@H]1CCNC1=O)NC(=O)[C@H](Cc1ccccc1)NC(=O)c1ccc2ccccc2n1	13 µM
O=C[C@H](C[C@@H]1CCNC1=O)NC(=O)[C@H](Cc1ccccc1)NC(=O)c1cncc(F)c1	2.02 µM
O=C(/C=C/c1ccccc1)N[C@@H](Cc1ccccc1)C(=O)N[C@H](/C=C/C(=O)OCc1ccccc1)C[C@@H]1CCNC1=O	2.06 µM
O=C[C@H](C[C@@H]1CCNC1=O)NC(=O)[C@H](Cc1ccccc1)NC(=O)c1cc2ccccc2o1	2.44 µM
O=C[C@H](C[C@@H]1CCNC1=O)NC(=O)[C@H](Cc1ccccc1)NC(=O)c1ccc2ccc(Br)cc2n1	3.22 µM
O=C[C@H](C[C@@H]1CCNC1=O)NC(=O)[C@H](Cc1ccccc1)NC(=O)c1ccc2c(c1)OCO2	1.47 µM
Cc1cc(C(=O)N[C@@H](Cc2ccccc2)C(=O)N[C@H](C=O)C[C@@H]2CCNC2=O)no1	2.09 µM
O=C[C@H](C[C@@H]1CCNC1=O)NC(=O)[C@H](Cc1ccccc1)NC(=O)c1ccc2occc2c1	2.37 µM
CC(C)[C@H](NC(=O)c1cc2ccccc2[nH]1)C(=O)N[C@@H](Cc1ccccc1)C(=O)N[C@H](C=O)C[C@@H]1CCNC1=O	4.16 µM
O=C[C@H](C[C@@H]1CCNC1=O)NC(=O)[C@H](Cc1ccccc1)NC(=O)c1cnc2ccccc2n1	3.6 µM
O=C[C@H](C[C@@H]1CCNC1=O)NC(=O)[C@H](Cc1ccccc1)NC(=O)c1cn2cc(Br)ccc2n1	1.62 µM

Tested on: rhinovirus B14
Test: Antiviral activity against wild type Human rhinovirus B14 infected in HeLa cells assessed as reduction in virus-induced cytopathic effect incubated for 3 days by MTS/PMS assay
Assay type: functional, organism-based
Details: Rhinovirus B, 72 h

SMILES	EC50
CC(C)[C@H](NC(=O)c1cc2ccccc2[nH]1)C(=O)N[C@@H](Cc1ccccc1)C(=O)N[C@H](C=O)C[C@@H]1CCNC1=O	0.98 µM

Tested on: Coxsackievirus A21
Test: Antiviral activity against Human coxsackievirus A21 infected in HeLa cells assessed as reduction in virus-induced cytopathic effect incubated for 3 days by MTS/PMS assay
Assay type: functional, organism-based
Details: Enterovirus C, 72 h

SMILES	EC50
CC(C)[C@H](NC(=O)c1cc2ccccc2[nH]1)C(=O)N[C@@H](Cc1ccccc1)C(=O)N[C@H](C=O)C[C@@H]1CCNC1=O	0.51 µM

Tested on: not listed separately
Test: Inhibition of SARS-CoV2 3C-like protease expressed in Escherichia coli BL21 (DE3) cells using Mca-AVLQSGFR-Lys(Dnp)-Lys-NH2 as fluorogenic substrate incubated for 10 mins by FRET assay
Parameters: species or system Severe acute respiratory syndrome coronavirus 2
Details: not given

SMILES	IC50
O=C[C@H](C[C@@H]1CCNC1=O)NC(=O)[C@H](Cc1ccccc1)NC(=O)c1cccc2c1OCCO2	0.097 µM
O=C[C@H](C[C@@H]1CCNC1=O)NC(=O)[C@H](Cc1ccccc1)NC(=O)c1ccc2ccccc2n1	0.14 µM
O=C[C@H](C[C@@H]1CCNC1=O)NC(=O)[C@H](Cc1ccccc1)NC(=O)c1cc2ccccc2o1	0.08 µM
O=C[C@H](C[C@@H]1CCNC1=O)NC(=O)[C@H](Cc1ccccc1)NC(=O)c1ccc2ccc(Br)cc2n1	0.24 µM
O=C[C@H](C[C@@H]1CCNC1=O)NC(=O)[C@H](Cc1ccccc1)NC(=O)c1ccc2c(c1)OCO2	0.078 µM
O=C[C@H](C[C@@H]1CCNC1=O)NC(=O)[C@H](Cc1ccccc1)NC(=O)c1ccc2occc2c1	0.059 µM
CC(C)[C@H](NC(=O)c1cc2ccccc2[nH]1)C(=O)N[C@@H](Cc1ccccc1)C(=O)N[C@H](C=O)C[C@@H]1CCNC1=O	0.068 µM

Tested on: rhinovirus A2
Test: Antiviral activity against wild type Rhinovirus-A02 infected in HeLa cells assessed as reduction in virus-induced cytopathic effect incubated for 3 days by MTS/PMS assay
Assay type: functional, cell-based
Details: Rhinovirus A, 72 h

SMILES	EC50
CC(C)[C@H](NC(=O)c1cc2ccccc2[nH]1)C(=O)N[C@@H](Cc1ccccc1)C(=O)N[C@H](C=O)C[C@@H]1CCNC1=O	1.02 µM

Tested on: enterovirus D68
Test: Antiviral activity against Human enterovirus 68 infected in HeLa cells assessed as reduction in virus-induced cytopathic effect incubated for 4 days by MTS/PMS assay
Assay type: functional, organism-based
Details: Enterovirus D, 96 h

SMILES	EC50
CC(C)[C@H](NC(=O)c1cc2ccccc2[nH]1)C(=O)N[C@@H](Cc1ccccc1)C(=O)N[C@H](C=O)C[C@@H]1CCNC1=O	0.26 µM

Tested on: Enterovirus A71
Test: Antiviral activity against Human enterovirus 71 BrCr infected in human RD cells assessed as reduction in virus-induced cytopathic effect incubated for 4 days by MTS/PMS assay
Assay type: functional, organism-based
Details: Enterovirus A, 96 h
In short: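 RD cells (2.5 × 10^4/well) adhered overnight, then infected with EV71 BrCr and given serial compound dilutions. Incubated 4 days, until full CPE in virus controls. Viability by MTS/PMS, absorbance at 498 nm after 1–2 h at 37 °C. Normalised to infected and uninfected untreated controls; EC50 by curve fitting.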

SMILES	EC50
O=C[C@H](C[C@@H]1CCNC1=O)NC(=O)[C@H](Cc1ccccc1)NC(=O)c1cccc2c1OCCO2	0.77 µM
O=C[C@H](C[C@@H]1CCNC1=O)NC(=O)[C@H](Cc1ccccc1)NC(=O)c1ccc2ccccc2n1	0.12 µM
O=C[C@H](C[C@@H]1CCNC1=O)NC(=O)[C@H](Cc1ccccc1)NC(=O)c1cncc(F)c1	0.47 µM
O=C(/C=C/c1ccccc1)N[C@@H](Cc1ccccc1)C(=O)N[C@H](/C=C/C(=O)OCc1ccccc1)C[C@@H]1CCNC1=O	3.1 µM
O=C[C@H](C[C@@H]1CCNC1=O)NC(=O)[C@H](Cc1ccccc1)NC(=O)c1cc2ccccc2o1	0.093 µM
O=C[C@H](C[C@@H]1CCNC1=O)NC(=O)[C@H](Cc1ccccc1)NC(=O)c1ccc2ccc(Br)cc2n1	0.094 µM
O=C[C@H](C[C@@H]1CCNC1=O)NC(=O)[C@H](Cc1ccccc1)NC(=O)c1ccc2c(c1)OCO2	0.22 µM
Cc1cc(C(=O)N[C@@H](Cc2ccccc2)C(=O)N[C@H](C=O)C[C@@H]2CCNC2=O)no1	0.32 µM
O=C[C@H](C[C@@H]1CCNC1=O)NC(=O)[C@H](Cc1ccccc1)NC(=O)c1ccc2occc2c1	0.29 µM
CC(C)[C@H](NC(=O)c1cc2ccccc2[nH]1)C(=O)N[C@@H](Cc1ccccc1)C(=O)N[C@H](C=O)C[C@@H]1CCNC1=O	0.12 µM
O=C[C@H](C[C@@H]1CCNC1=O)NC(=O)[C@H](Cc1ccccc1)NC(=O)c1cnc2ccccc2n1	0.14 µM
O=C[C@H](C[C@@H]1CCNC1=O)NC(=O)[C@H](Cc1ccccc1)NC(=O)c1cn2cc(Br)ccc2n1	0.36 µM

Tested on: not listed separately
Test: Cytotoxicity against African green monkey Vero E6 cells assessed as reduction in cell viability incubated for 24 hrs by CCK8 assay
Assay type: toxicity, cell-based, Vero C1008
Details: chlorocebus sabaeus
In short: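 Vero E6 cells (2 × 10^4/well) exposed to graded compound concentrations for 24 h. Relative surviving cell number measured by CCK-8.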

SMILES	CC50 at 24 h
O=C[C@H](C[C@@H]1CCNC1=O)NC(=O)[C@H](Cc1ccccc1)NC(=O)c1cccc2c1OCCO2	> 1000 µM
O=C[C@H](C[C@@H]1CCNC1=O)NC(=O)[C@H](Cc1ccccc1)NC(=O)c1ccc2ccccc2n1	627 µM
O=C[C@H](C[C@@H]1CCNC1=O)NC(=O)[C@H](Cc1ccccc1)NC(=O)c1cc2ccccc2o1	> 1000 µM
O=C[C@H](C[C@@H]1CCNC1=O)NC(=O)[C@H](Cc1ccccc1)NC(=O)c1ccc2ccc(Br)cc2n1	823 µM
O=C[C@H](C[C@@H]1CCNC1=O)NC(=O)[C@H](Cc1ccccc1)NC(=O)c1ccc2c(c1)OCO2	> 1000 µM
O=C[C@H](C[C@@H]1CCNC1=O)NC(=O)[C@H](Cc1ccccc1)NC(=O)c1ccc2occc2c1	> 1000 µM
CC(C)[C@H](NC(=O)c1cc2ccccc2[nH]1)C(=O)N[C@@H](Cc1ccccc1)C(=O)N[C@H](C=O)C[C@@H]1CCNC1=O	> 1000 µM

Tested on: SARS-CoV-2
Test: Antiviral activity against SARS Cov-2 infected in Vero E6 cells assessed as reduction in viral RNA replication measured 24 hrs post infection by qRT-PCR analysis
Assay type: functional, organism-based
Details: Severe acute respiratory syndrome coronavirus 2, Vero C1008, 24 h

SMILES	EC50
O=C[C@H](C[C@@H]1CCNC1=O)NC(=O)[C@H](Cc1ccccc1)NC(=O)c1cccc2c1OCCO2	8.21 µM
O=C[C@H](C[C@@H]1CCNC1=O)NC(=O)[C@H](Cc1ccccc1)NC(=O)c1ccc2ccccc2n1	0.43 µM
O=C[C@H](C[C@@H]1CCNC1=O)NC(=O)[C@H](Cc1ccccc1)NC(=O)c1cc2ccccc2o1	0.49 µM
O=C[C@H](C[C@@H]1CCNC1=O)NC(=O)[C@H](Cc1ccccc1)NC(=O)c1ccc2ccc(Br)cc2n1	0.35 µM
O=C[C@H](C[C@@H]1CCNC1=O)NC(=O)[C@H](Cc1ccccc1)NC(=O)c1ccc2c(c1)OCO2	1.35 µM
O=C[C@H](C[C@@H]1CCNC1=O)NC(=O)[C@H](Cc1ccccc1)NC(=O)c1ccc2occc2c1	0.76 µM
CC(C)[C@H](NC(=O)c1cc2ccccc2[nH]1)C(=O)N[C@@H](Cc1ccccc1)C(=O)N[C@H](C=O)C[C@@H]1CCNC1=O	4.22 µM
